Test system: L02
Assay: Cytotoxicity against human LO2 cells assessed as reduction in cell survival after 24 hrs by MTT assay
Type: cell-based
Conditions: L02, 24 h
Work on `NC(=S)c1ccc(OC(=O)c2ccc(Cl)cc2)cc1` yielded an IC50 greater than 800 µM.
Molecule `CC(C(=O)Oc1ccc(C(N)=S)cc1)c1cccc(C(=O)c2ccccc2)c1` (stereo not drawn) has an IC50 of 1180 µM.
Work on `CC1=C(CC(=O)Oc2ccc(C(N)=S)cc2)c2cc(F)ccc2/C1=C\c1ccc([S+](C)[O-])cc1` (stereo not drawn) yielded an IC50 of 1480 µM.
In the case of `COc1ccc2cc(C(C)C(=O)Oc3ccc(-c4cc(=S)ss4)cc3)ccc2c1` (stereo not drawn), the IC50 is reported as 1040 µM.
Work on `O=C(/C=C/c1ccccc1)Oc1ccc(-c2cc(=S)ss2)cc1` yielded an IC50 of 536 µM.

Test system: not listed separately
Assay: Drug degradation in phosphate buffer assessed as H2S release by measuring test compound half life at 40 uM measured every 5 mins in presence of TECP by UV-Vis spectrometry
Type: physicochemical
Conditions: not given
Procedure, shortened: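 Sulfide release at 37.5 °C: donor (40 mM THF stock) added to pH 7.4 phosphate buffer with 1.0 mM TECP; aliquots taken every 5 min into methylene blue cocktail (zinc acetate, N,N-dimethyl-1,4-phenylenediamine, FeCl3 in HCl), A670 read 15 min later; H2S from Na2S calibration curve; concentration vs time curve; four independent experiments.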
`NC(=S)c1ccccc1` showed a half-life at 40 µM of 0.9 min.
Work on `Oc1ccc(-c2cc(=S)ss2)cc1` yielded a half-life at 40 µM of 3.9 min.
`NC(=S)c1ccc(OC(=O)c2ccc(Cl)cc2)cc1` gave a half-life at 40 µM of 14.4 min.
In the case of `CC(C(=O)Oc1ccc(C(N)=S)cc1)c1cccc(C(=O)c2ccccc2)c1` (stereo not drawn), the half-life at 40 µM is reported as 9.8 min.
`CC1=C(CC(=O)Oc2ccc(C(N)=S)cc2)c2cc(F)ccc2/C1=C\c1ccc([S+](C)[O-])cc1` (stereo not drawn) gave a half-life at 40 µM of 3.1 min.
In the case of `COc1ccc2cc(C(C)C(=O)Oc3ccc(-c4cc(=S)ss4)cc3)ccc2c1` (stereo not drawn), the half-life at 40 µM is reported as 3.1 min.
In the case of `O=C(/C=C/c1ccccc1)Oc1ccc(-c2cc(=S)ss2)cc1`, the half-life at 40 µM is reported as 1.9 min.

Test system: not listed separately
Assay: Drug degradation in phosphate buffer assessed as H2S release by measuring test compound half life at 40 uM measured every 5 mins in presence of L-cysteine by UV-Vis spectrometry
Type: physicochemical
Conditions: not given
Procedure, shortened: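 Sulfide release at 37.5 °C: donor (40 mM THF stock) added to pH 7.4 phosphate buffer with 1.0 mM L-cysteine; aliquots taken every 5 min into zinc acetate/N,N-dimethyl-1,4-phenylenediamine/FeCl3 in HCl, A670 read 15 min later; H2S quantified against Na2S standard curve (5–150 μM); release curve plotted vs time; four independent experiments.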
Work on `O=C(O)CCCCC1CCSS1` (stereo not drawn) [LIPOIC ACID, ALPHA] yielded a half-life at 40 µM of 118 min.

Test system: HepG2
Assay: Cytotoxicity against human HepG2 cells assessed as reduction in cell survival after 24 hrs by MTT assay
Type: cell-based
Conditions: HepG2, 24 h
Molecule `NC(=S)c1ccc(OC(=O)c2ccc(Cl)cc2)cc1` has an IC50 of 1060 µM.
`CC(C(=O)Oc1ccc(C(N)=S)cc1)c1cccc(C(=O)c2ccccc2)c1` (stereo not drawn) gave an IC50 of 1070 µM.
`CC1=C(CC(=O)Oc2ccc(C(N)=S)cc2)c2cc(F)ccc2/C1=C\c1ccc([S+](C)[O-])cc1` (stereo not drawn) showed an IC50 of 1080 µM.
With `COc1ccc2cc(C(C)C(=O)Oc3ccc(-c4cc(=S)ss4)cc3)ccc2c1` (stereo not drawn) the IC50 was 1120 µM.
Molecule `O=C(/C=C/c1ccccc1)Oc1ccc(-c2cc(=S)ss2)cc1` has an IC50 of 1080 µM.

From ChEMBL document CHEMBL4190227, “Syntheses, toxicities and anti-inflammation of H2S-donors based on non-steroidal anti-inflammatory drugs” (Eur J Med Chem, 2017)
